Source: ChEMBL document CHEMBL3124932, “Design, synthesis and evaluation of genistein-O-alkylbenzylamines as potential multifunctional agents for the treatment of Alzheimer's disease” (Eur J Med Chem, 2014)

Legend:
[1] = biological target: Amyloid-beta precursor protein (Homo sapiens) (UniProt P05067); experiment: Inhibition of self-induced amyloid beta (1 to 42) (unknown origin) aggregation at 25 uM after 24 hrs by thioflavin T fluorescence method
In short: (§1)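 HFIP-pretreated Aβ1-42 (25 µM final) incubated with compound (10–50 µM) in 50 mM phosphate pH 7.4 for 24 h at 37 °C, wells sealed. ThT in glycine-NaOH pH 8.5 added; fluorescence ex 446/em 490 nm. DMSO 12.5% final. Percent inhibition relative to peptide without inhibitor; triplicate, mean of 3 independent experiments.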

Acetylcholinesterase [2] = biological target: T1, Acetylcholinesterase (Electrophorus electricus, UniProt O42275); experiment: Inhibition of electric eel AchE using acetylthiocholine iodide as substrate after 15 mins by Ellman's method
[3] = biological target: Butyrylcholinesterase (Rattus norvegicus) (UniProt Q9JKC1); experiment: Inhibition of rat serum BuChE using butyrylthiocholine iodide as substrate at 50 uM after 15 mins by Ellman's method
In short: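 Modified Ellman assay in phosphate buffer pH 7.4. Enzyme sources: AChE from 5% rat cortex homogenate, preincubated 5 min with iso-OMPA to block BuChE; BuChE from 25% rat serum. Substrates were acetylthiocholine or butyrylthiocholine iodide. Compounds incubated 15 min at 37 °C, then DTNB added; A405 read. IC50 derived; triplicate, 3 independent experiments; "no active" means under 5% inhibition at 50 µM.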

[4] = biological target: Amyloid-beta precursor protein (Homo sapiens) (UniProt P05067); experiment: Inhibition of Cu2+-induced amyloid beta (1 to 42) (unknown origin) aggregation at 25 uM after 24 hrs by thioflavin T fluorescence method
In short: (§2)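 Aβ1-42 (25 µM final, HFIP-pretreated) with an equimolar amount of Cu2+ (25 µM) in HEPES pH 6.6 with 150 mM NaCl. Incubated with or without compound (10–35 µM final) 24 h at 37 °C. ThT in glycine-NaOH pH 8.5 added, fluorescence ex 446/em 490 nm. DMSO 12.5% final. Percent inhibition relative to no-inhibitor wells; triplicate, mean of 3 independent experiments.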

[5] = Antioxidant activity assessed as trolox equivalent of APPH-induced radical scavenging activity at 1 to 10 uM preincubated for 15 mins followed by AAPH challenge measured every minute for 90 minutes by ORAC fluorescence assay; type: functional
In short: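 ORAC-FL in phosphate buffer pH 7.4. Samples (1–10 µM) preincubated with fluorescein (150 nM final) 15 min at 37 °C, then AAPH (12 mM final) added. Fluorescence (ex 485/em 535 nm) read each minute for 90 min. Net AUC over blank converted to Trolox equivalents using a 1–8 µM Trolox curve. Duplicates, at least 3 independent assays.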

[6] = biological target: Amyloid-beta precursor protein (Homo sapiens) (UniProt P05067); experiment: Inhibition of self-induced amyloid beta (1 to 42) (unknown origin) aggregation after 24 hrs by thioflavin T fluorescence method; in short: as §1
Acetylcholinesterase [7] = biological target: Acetylcholinesterase (Homo sapiens, UniProt P22303); experiment: Inhibition of human erythrocytes AchE using acetylthiocholine iodide as substrate after 15 mins by Ellman's method
Mus musculus = experiment: Cognition enhancing effect against scopolamine-induced memory deficit in po dosed Kunming mouse assessed as increase in latency time administered 1 hr before training followed by scopolamine challenge for 7 days measured after 24 hrs by step-down passive avoidance test; type: functional, organism-based
In short: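 Kunming mice, six weeks old, 18–22 g, either sex, n=10 per group. Oral dosing at 2, 6, 18 or 3, 9, 27 mg/kg in vegetable oil, 1 h before training; vehicle as negative control. Scopolamine (3 mg/kg i.p., in saline) given 30 min later. Behavioural testing after 7 days of treatment. Step-down training used a 0.5 mA, 2 s foot shock. Latency measured 24 h later, cut-off 300 s; mean ± SEM.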

[8] = biological target: Amyloid-beta precursor protein (Homo sapiens) (UniProt P05067); experiment: Inhibition of Cu2+-induced amyloid beta (1 to 42) (unknown origin) aggregation after 24 hrs by thioflavin T fluorescence method; in short: as §2
Acetylcholinesterase [9] = biological target: T2, Acetylcholinesterase (Rattus norvegicus, UniProt P37136); experiment: Inhibition of rat cortex homogenate AchE using acetylthiocholine iodide as substrate after 15 mins by Ellman's method
T2 sequence (P37136 whole entry): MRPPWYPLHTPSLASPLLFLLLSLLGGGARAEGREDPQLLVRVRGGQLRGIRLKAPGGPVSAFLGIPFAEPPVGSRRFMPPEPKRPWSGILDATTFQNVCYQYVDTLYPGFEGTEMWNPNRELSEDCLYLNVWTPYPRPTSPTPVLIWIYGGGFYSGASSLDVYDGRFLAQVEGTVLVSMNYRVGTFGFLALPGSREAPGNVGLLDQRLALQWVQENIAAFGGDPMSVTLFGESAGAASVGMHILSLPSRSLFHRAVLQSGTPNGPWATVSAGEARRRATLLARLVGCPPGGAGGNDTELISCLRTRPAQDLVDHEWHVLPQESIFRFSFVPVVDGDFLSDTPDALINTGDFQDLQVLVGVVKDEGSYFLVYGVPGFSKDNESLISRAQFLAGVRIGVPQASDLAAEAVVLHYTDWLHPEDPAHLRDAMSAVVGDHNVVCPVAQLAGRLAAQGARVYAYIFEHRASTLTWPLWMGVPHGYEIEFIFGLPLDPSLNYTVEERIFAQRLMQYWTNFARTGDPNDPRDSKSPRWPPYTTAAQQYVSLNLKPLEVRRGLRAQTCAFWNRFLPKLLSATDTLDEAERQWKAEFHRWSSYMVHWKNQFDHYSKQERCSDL

Acetylcholinesterase [10] = biological target: T1, Acetylcholinesterase; experiment: Mixed-type inhibition of electric eel AchE using acetylthiocholine as substrate after 15 mins by Lineweaver-Burk plot analysis
In short: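 Purified eel AChE in 0.1 M phosphate pH 8.0 with DTNB. Three inhibitor concentrations preincubated with enzyme 15 min at 37 °C, then acetylthiocholine added at varied concentrations. Hydrolysis followed at 412 nm, with no-inhibitor controls. Lineweaver-Burk plots fitted by weighted least squares; slopes replotted against inhibitor concentration, Ki taken as the negative x-intercept.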

[11] = biological target: Amyloid-beta precursor protein (Homo sapiens) (UniProt P05067); experiment: Induction of amyloid beta (1 to 42) (unknown origin) disaggregation assessed as reduction of Cu2+-induced amyloid beta fibril formation at 25 uM after 24 hrs by thioflavin T fluorescence method; parameters: scale not given: the % may be the effect or the level left
In short: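 Aβ1-42 (25 µM final, HFIP-pretreated) and Cu2+ (25 µM) in HEPES pH 6.6 with 150 mM NaCl, incubated 24 h at 37 °C. Test compound (25 µM final) then added for a further 24 h at 37 °C, wells sealed. Read by ThT in glycine-NaOH pH 8.5 (ex 446/em 490 nm). DMSO 12.5% final; triplicate.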

Chain of Amyloid-beta precursor protein (Homo sapiens) (P05067 whole entry): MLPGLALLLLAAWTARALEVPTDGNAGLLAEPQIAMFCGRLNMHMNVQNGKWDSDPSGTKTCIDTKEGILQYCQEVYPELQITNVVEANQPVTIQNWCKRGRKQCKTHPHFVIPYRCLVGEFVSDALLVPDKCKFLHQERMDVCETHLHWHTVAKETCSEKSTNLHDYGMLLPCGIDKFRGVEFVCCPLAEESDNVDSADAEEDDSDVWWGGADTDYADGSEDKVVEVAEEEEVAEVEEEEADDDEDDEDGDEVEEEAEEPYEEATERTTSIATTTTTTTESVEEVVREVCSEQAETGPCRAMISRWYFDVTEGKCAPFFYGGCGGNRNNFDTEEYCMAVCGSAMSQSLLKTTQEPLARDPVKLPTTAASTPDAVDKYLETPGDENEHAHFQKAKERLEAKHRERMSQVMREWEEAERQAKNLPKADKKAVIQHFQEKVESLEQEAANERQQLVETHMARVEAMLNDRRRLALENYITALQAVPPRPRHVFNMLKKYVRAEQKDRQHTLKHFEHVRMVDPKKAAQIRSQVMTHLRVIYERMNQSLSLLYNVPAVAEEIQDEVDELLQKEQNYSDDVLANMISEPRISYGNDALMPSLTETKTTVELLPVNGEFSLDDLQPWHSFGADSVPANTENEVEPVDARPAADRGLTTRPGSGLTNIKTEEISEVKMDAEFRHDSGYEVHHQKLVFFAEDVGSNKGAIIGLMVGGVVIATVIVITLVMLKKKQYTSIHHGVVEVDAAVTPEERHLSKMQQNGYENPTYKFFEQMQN
T1 sequence (O42275 whole entry): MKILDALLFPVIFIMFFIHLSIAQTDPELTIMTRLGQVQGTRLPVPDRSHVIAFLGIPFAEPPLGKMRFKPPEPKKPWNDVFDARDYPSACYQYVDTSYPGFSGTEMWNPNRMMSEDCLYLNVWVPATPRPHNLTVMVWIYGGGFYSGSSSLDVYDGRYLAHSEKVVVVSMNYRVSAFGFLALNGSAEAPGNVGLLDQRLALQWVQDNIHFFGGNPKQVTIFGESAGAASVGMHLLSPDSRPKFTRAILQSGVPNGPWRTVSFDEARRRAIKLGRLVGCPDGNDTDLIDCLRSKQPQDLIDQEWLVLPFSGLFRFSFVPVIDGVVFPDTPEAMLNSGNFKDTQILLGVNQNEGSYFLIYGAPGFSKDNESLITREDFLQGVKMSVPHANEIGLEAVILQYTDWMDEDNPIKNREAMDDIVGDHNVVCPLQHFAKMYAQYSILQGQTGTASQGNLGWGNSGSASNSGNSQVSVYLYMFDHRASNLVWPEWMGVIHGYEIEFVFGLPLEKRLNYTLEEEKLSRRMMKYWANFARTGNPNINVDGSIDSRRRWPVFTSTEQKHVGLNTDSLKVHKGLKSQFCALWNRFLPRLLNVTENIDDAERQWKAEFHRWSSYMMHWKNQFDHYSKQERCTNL
Chain of Acetylcholinesterase (Homo sapiens, UniProt P22303) (P22303 whole entry): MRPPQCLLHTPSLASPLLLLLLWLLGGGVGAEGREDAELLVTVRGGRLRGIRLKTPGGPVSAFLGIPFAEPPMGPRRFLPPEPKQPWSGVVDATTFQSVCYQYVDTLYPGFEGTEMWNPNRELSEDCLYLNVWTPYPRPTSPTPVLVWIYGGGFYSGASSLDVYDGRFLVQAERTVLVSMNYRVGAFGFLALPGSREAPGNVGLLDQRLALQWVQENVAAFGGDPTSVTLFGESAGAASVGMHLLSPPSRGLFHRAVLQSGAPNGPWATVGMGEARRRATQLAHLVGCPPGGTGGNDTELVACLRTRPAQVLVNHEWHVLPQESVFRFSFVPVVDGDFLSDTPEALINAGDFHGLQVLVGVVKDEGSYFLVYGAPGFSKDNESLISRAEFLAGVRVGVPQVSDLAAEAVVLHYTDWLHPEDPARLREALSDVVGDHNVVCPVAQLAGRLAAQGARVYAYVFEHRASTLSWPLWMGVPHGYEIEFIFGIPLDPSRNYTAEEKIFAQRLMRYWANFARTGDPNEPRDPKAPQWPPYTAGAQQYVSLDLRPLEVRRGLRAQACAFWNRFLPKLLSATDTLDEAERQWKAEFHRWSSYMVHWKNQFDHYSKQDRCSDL
Chain of Butyrylcholinesterase (Rattus norvegicus) (Q9JKC1 as listed by the source): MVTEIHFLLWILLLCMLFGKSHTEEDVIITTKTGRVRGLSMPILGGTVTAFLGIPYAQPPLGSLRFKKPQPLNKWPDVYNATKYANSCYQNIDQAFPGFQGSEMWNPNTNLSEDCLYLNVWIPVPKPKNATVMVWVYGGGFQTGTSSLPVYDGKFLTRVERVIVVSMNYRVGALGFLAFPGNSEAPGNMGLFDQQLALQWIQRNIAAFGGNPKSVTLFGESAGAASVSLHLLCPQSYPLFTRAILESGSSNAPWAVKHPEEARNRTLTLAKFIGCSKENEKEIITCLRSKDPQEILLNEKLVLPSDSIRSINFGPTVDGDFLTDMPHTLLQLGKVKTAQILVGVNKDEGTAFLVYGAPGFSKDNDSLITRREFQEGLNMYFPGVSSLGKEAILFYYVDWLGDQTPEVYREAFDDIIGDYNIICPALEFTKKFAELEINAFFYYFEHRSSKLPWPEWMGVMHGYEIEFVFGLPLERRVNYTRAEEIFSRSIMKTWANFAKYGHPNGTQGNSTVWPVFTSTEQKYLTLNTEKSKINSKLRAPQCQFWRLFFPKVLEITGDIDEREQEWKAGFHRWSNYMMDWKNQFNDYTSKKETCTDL

CCN(CCCCOc1ccc(-c2coc3cc(OCCCCN(CC)Cc4ccccc4OC)cc(O)c3c2=O)cc1)Cc1ccccc1OC
inhibition [1]: 35% | IC50 (Acetylcholinesterase [2]): 140 nM | inhibition [3]: 20% | inhibition [4]: 77.8% | Activity [5]: 0.3 | inhibition [6]: Dose-dependent effect | IC50 (Acetylcholinesterase [7]): 350 nM | Activity (Mus musculus): Dose-dependent effect | inhibition [8]: Dose-dependent effect | IC50 (Acetylcholinesterase [9]): 90 nM | Ki (Acetylcholinesterase [10]): 140 nM | Activity [11]: 72.1%
